According to ChEMBL document CHEMBL1144751, “Synthesis of caged 2,3,3a,7a-tetrahydro-3,6-methanobenzofuran-7(6H)-ones: Evaluating the minimum structure for apoptosis induction by gambogic acid” (Bioorg Med Chem, 2008):

Legend:
T47D [1] = test: Induction of apoptosis in human T47D cells assessed as caspase 3 activation after 24 hrs; assay type: functional, cell-based
In short: (§1)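 Cell-based caspase-3 activation HTS assay. After compound exposure, the fluorogenic caspase-3 substrate N-(Ac-DEVD)-N-ethoxycarbonyl-R110 in caspase buffer was added and incubated 2 h at 37 °C. Fluorescence was read as RFU. Activation is the ratio of net RFU for treated samples to that of control samples. Values are means ± SEM of three or more experiments.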

SNU-398 [2] = test: Growth inhibition of human SNU398 cells after 48 hrs by CellTiter-Glo assay; assay type: functional; conditions: SNU-398, 48 h
In short: (§2)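 T47D, HCT116 and SNU398 cells from ATCC, run in 96-well format. Cells were exposed continuously to test compound for 48 h, then given CellTiter-Glo reagent, mixed by agitation, held 10–15 min at room temperature and read by luminescence. GI50 is the concentration giving 50% inhibition relative to untreated control cells. Values are means ± SEM of three experiments.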

SNU-398 [3] = test: Induction of apoptosis in human SNU398 cells assessed as caspase 3 activation after 24 hrs; assay type: functional, cell-based; conditions: SNU-398, 24 h; in short: as §1
T47D [4] = test: Growth inhibition of human T47D cells after 48 hrs by CellTiter-Glo assay; assay type: functional; in short: as §2
HCT-116 [5] = test: Induction of apoptosis in human HCT116 cells assessed as caspase 3 activation after 24 hrs; assay type: functional, cell-based; conditions: HCT-116, 24 h; in short: as §1
HCT-116 [6] = test: Growth inhibition of human HCT116 cells after 48 hrs by CellTiter-Glo assay; assay type: functional; conditions: HCT-116, 48 h; in short: as §2

| SMILES | EC50 (T47D [1]) | GI50 (SNU-398 [2]) | EC50 (SNU-398 [3]) | GI50 (T47D [4]) | EC50 (HCT-116 [5]) | GI50 (HCT-116 [6]) |
| --- | --- | --- | --- | --- | --- | --- |
| CC(C)=CC[C@]12OC(C)(C)C3C[C@@]4(OC(c5ccccc5)=CC(=O)C4=C[C@@H]31)C2=O | 4.8 µM | 1200 nM | 2500 nM | 1000 nM | 3.6 µM | 900 nM |
| CC(C)=CC[C@@]12OC(C)(C)C3C[C@H](C=C4C(=O)c5ccccc5O[C@]431)C2=O | 3 µM | 200 nM | 900 nM | 200 nM | 2.3 µM | 200 nM |
| C=CC[C@@]12CC3CO[C@](CC=C)(C1=O)[C@@]3(CC=C)C=C2C(=O)c1ccccc1 | > 20 µM | – | > 20000 nM | – | > 20 µM | – |
| CC(C)=CCC[C@]1(C)C=Cc2c(O)c3c(c(CC=C(C)C)c2O1)O[C@]12C(C[C@H]4CC1C(C)(C)O[C@@]2(C/C=C(\C)C(=O)O)C4=O)C3=O (stereo partly drawn) | > 20 µM | > 20000 nM | > 20000 nM | > 20000 nM | > 20 µM | > 20000 nM |
| C=CC[C@@]12C=C(C(=O)c3ccccc3)[C@]3(CC=C)C(CO[C@@]3(CC=C)C1=O)C2 | > 20 µM | > 20000 nM | > 20000 nM | > 20000 nM | > 20 µM | > 20000 nM |
| CC(C)=CC[C@@]12OC(C)(C)C3C[C@H](C=C4C(=O)C=C(c5ccccc5)O[C@]431)C2=O | 5.1 µM | 1200 nM | 2600 nM | 1400 nM | 5.4 µM | 1100 nM |
| CC(C)=CCC[C@]1(C)C=Cc2c(O)c3c(c(CC=C(C)C)c2O1)O[C@]12C(=C[C@@H]4C[C@H]1C(C)(C)O[C@@]2(C/C=C(/C)C(=O)O)C4=O)C3=O [GAMBOGIC ACID] | 0.7 µM | 200 nM | 700 nM | 200 nM | 0.7 µM | 100 nM |

Now from value to compound:

| EC50 (T47D [1]) | GI50 (SNU-398 [2]) | EC50 (SNU-398 [3]) | GI50 (T47D [4]) | EC50 (HCT-116 [5]) | GI50 (HCT-116 [6]) | SMILES |
| --- | --- | --- | --- | --- | --- | --- |
| 5.9 µM | 1500 nM | 5100 nM | 1400 nM | > 20 µM | 1500 nM | C=CC[C@]12OCC3C[C@@]4(Oc5ccccc5C(=O)C4=C[C@@H]31)C2=O |
| 2.7 µM | 300 nM | 1500 nM | 300 nM | 1.9 µM | 200 nM | CC(C)=CC[C@]12OC(C)(C)C3C[C@@]4(Oc5ccccc5C(=O)C4=C[C@@H]31)C2=O |
| > 20 µM | > 20000 nM | > 20000 nM | > 20000 nM | > 20 µM | > 20000 nM | C=CC[C@@]12OCC3C[C@H](CC4C(=O)c5ccccc5O[C@@]341)C2=O (stereo partly drawn) |
| > 20 µM | 1900 nM | 5700 nM | 1600 nM | 7.1 µM | 1600 nM | C=CC[C@@]12OCC3C[C@H](C=C4C(=O)c5ccccc5O[C@]431)C2=O |
